Screening results: PubChem, several laboratories
Beta apoptosis = blocks beta cell apoptosis; INS-1E cytokine-induced death, ATP luminescence, 48 h; percent of positive-control rescue, neutral wells zero; protection from apoptosis, % (no concentration beside the values); actives 0.8% (n = 300,000); AID 435005;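 active = Every replicate reaches about 75%, or at least half do and their mean reaches it too, limit read from the data; inconclusive = At least half of replicates reach the limit but their mean does not; inactive = Under half of replicates reach the limit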;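 note: 0% = cytokine-treated negative control wells and 100% = positive control rescue; higher means more ATP so stronger rescue from cytokine killing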
UPR XBP1 act = activators of adaptive arm of unfolded protein response (XBP1); CHO-XBP1 luciferase reporter, IRE1-XBP1 UPR activation, luminescence; percent of tunicamycin response, DMSO as zero; activation, % at 20 µM; actives 0.33% (n = 330,000); AID 463104;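 active = versus positive control, 20 µM dose yields 30% or more activation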;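 note: 100% = tunicamycin at 10 µg/mL and 0% = DMSO only wells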
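Material: CHO cell line with stable XBP1 luciferase reporter; buffer or medium: F12 medium containing 10% fetal bovine serum; compound: single point, 20 µM final compound, 1% DMSO; incubation: 6 h treatment, 37 °C; measured by: glow luminescence from Steady-Glo reagent; evaluation: activation, % of tunicamycin; control set: tunicamycin high, DMSO low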
CSC inhib = cancer stem cell inhibition. AID 2717. inhibition, % at 7.5 µM. actives 1.1% (n = 300,000). cancer stem cell-like cells viability, luminescence; in the data active = inhibition above about 75%; inconclusive = no clear call, values can overlap the other calls; tested in HMLE shEcad cells
Mdm2 MdmX PPI = human Mdm2/MdmX binding inhibition; actives 3% (n = 330,000); inhibition, % at 8 µM; AID 485346; SaOS-2 split-luciferase Mdm2/MdmX complementation, luminescence; O15151+Q00987;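 active = inhibition of at least 50% at 8 µM in the primary screen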
Target sequence (O15151 whole entry, looked up): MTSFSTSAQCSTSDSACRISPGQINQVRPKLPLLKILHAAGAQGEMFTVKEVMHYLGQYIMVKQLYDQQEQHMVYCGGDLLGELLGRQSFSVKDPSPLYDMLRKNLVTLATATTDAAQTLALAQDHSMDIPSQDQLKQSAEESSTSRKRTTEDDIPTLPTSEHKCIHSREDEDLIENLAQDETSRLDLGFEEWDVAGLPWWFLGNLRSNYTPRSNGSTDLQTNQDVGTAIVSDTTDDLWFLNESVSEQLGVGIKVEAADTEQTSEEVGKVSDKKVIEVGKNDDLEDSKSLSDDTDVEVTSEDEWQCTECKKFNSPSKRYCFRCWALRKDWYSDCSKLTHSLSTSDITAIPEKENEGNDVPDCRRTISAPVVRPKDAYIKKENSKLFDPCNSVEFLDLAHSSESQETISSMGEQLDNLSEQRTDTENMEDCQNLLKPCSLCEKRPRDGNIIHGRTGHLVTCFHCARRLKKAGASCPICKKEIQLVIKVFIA
Target sequence (Q00987 whole entry, looked up): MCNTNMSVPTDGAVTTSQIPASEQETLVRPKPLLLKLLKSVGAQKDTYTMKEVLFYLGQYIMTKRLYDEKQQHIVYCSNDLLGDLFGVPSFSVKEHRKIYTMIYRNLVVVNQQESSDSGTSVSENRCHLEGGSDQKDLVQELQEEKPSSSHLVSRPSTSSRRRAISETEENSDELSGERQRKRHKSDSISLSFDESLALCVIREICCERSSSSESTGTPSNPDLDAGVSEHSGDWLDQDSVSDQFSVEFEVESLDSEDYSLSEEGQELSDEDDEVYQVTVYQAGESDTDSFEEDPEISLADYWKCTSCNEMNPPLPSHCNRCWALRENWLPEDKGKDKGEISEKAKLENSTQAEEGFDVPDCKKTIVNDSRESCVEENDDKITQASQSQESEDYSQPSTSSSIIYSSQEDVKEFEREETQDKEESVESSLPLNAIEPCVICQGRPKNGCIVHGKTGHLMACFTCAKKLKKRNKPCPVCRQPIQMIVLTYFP
UPR CHOP act = activators of apoptotic arm of unfolded protein response (CHOP) | CHO-CHOP luciferase reporter, UPR activation, luminescence; percent of tunicamycin response over DMSO baseline | activation, % at 10 µM | actives 0.34% (n = 330,000) | AID 449763;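 active = at 10 µM dose, activation of 40% or more, normalized to positive control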;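 note: 100% = tunicamycin at 10 µg/mL and 0% = DMSO alone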
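Assay system: CHO cells with stable CHOP pathway luciferase reporter; Buffer or medium: F12 plus 10% serum; Times: 16-18 h cell attachment, then 6 h compound exposure, 37 °C; Signal: luciferase luminescence; Read-out basis: percent activation relative to tunicamycin control; Control set: tunicamycin high control, DMSO low control.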
T cruzi repl = T. cruzi replication inhibition; T. cruzi beta-gal in NIH3T3, luminescence, 90 h; actives 1.4% (n = 300,000); AID 1885; inhibition, % (concentration not given with the values);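 active = mean inhibition across valid replicates above about 55%, limit read from the data; inconclusive = mean below that limit but half or more replicates reach it; inactive = mean below it, under half of replicates reach it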;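 note: signal also drops with host cell toxicity which is not excluded here; 0% = plate median of DMSO wells and 100% = zero luminescence signal; higher percent means less beta-gal luminescence so fewer parasites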
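Assay system: NIH/3T3 host cells with β-galactosidase reporter T. cruzi; input: 5,000 host fibroblasts per well; compound: single 50 nL compound addition per well in DMSO; timing: ≥90 h infection period, 3 h prior cell attachment; measured by: GalScreen β-gal luminescence, detergent lysis, 60 min; evaluation: percent inhibition of parasite-derived β-gal signal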
Mdm2 MdmX conf = confirmation of human Mdm2/MdmX interaction inhibitors | Mdm2-MdmX binding, luminescent assay | inhibition, % at 8 µM | shares compounds with Mdm2 MdmX PPI | actives 55% (n = 10,000) | AID 489028; in the data active = inhibition above about 40%
FLuc counter = counter-screen for Mdm2/MdmX inhibitors: full-length luciferase | shares compounds with Mdm2 MdmX PPI | SaOS-2 full-length luciferase counterscreen, luminescence | inhibition, % at 8 µM | actives 77% (n = 6,200);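 active = mean inhibition at 8 µM reaching about 37%, which flags the compound as non-specific, limit read from the data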;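 note: p53-null SaOS-2 cells with luciferase driven by a doxycycline-inducible promoter; compound on cells about two nights before reading with doxycycline added after day one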
The depositor's hits bear a star; ? = inconclusive; . = no result given. Sampled rows, rich in hits. Any-hit rate of the full collection: about 5%.

SMILES | Beta apoptosis | UPR XBP1 act | CSC inhib | Mdm2 MdmX PPI | UPR CHOP act | T cruzi repl | Mdm2 MdmX conf | FLuc counter
O=C(c1cnn2c(C(F)F)cc(-c3ccccc3)nc12)N1CCCCC1c1cccnc1 (stereo not drawn) | -4.4 | 0.3 | -5.6 | -7.1 | 1.8 | 50.9 | . | .
CC(C)(O)P(=O)(O)CCc1ccccc1 | -3.6 | 0.0 | 17.0 | -2.0 | -0.1 | -7.7 | . | .
CC(C)c1ccc2c(c1)C1(NN=C(c3ccccc3)S1)C(=O)N2 (stereo not drawn) | 73.6 | 8.6 | 116.1* | 59.0* | 30.6 | 65.8* | 69.2* | 69.2*
CCOC(=O)CS(=O)(=O)c1nc(-c2ccccc2)cc(C(F)(F)F)n1 | 95.8* | -8.8 | 98.9* | 100.6* | -11.3 | -31.6 | 97.7* | -0.5
CC(=O)Nc1nc2ccccc2n1Cc1ccccc1Cl | -7.3 | 4.9 | 33.3 | 66.7* | 0.1 | 47.3 | 59.5* | 66.7*
COc1ccc2cc3cc(C(=O)NCCN4CCN(c5ccccc5F)CC4)oc3nc2c1 | 10.1 | 4.9 | -9.1 | 56.5* | 1.0 | 32.2 | 14.1 | .
Cc1ccc(NC(=O)COc2coc(CN3CCc4ccccc43)cc2=O)cc1Cl | 10.7 | -1.8 | 10.7 | 61.8* | -0.8 | 9.9 | 16.8 | .
OC(COc1ccccc1F)CN1CCC(Cc2ccccc2)CC1 (stereo not drawn) | . | -4.7 | 11.3 | -0.8 | 0.3 | 16.4 | . | .
COc1ccc(-c2nn(C)c(=O)c3ccccc23)cc1NS(C)(=O)=O | -22.3 | 2.5 | 15.9 | 68.2* | -2.5 | 6.9 | 27.1 | .
Clc1ccc(OCCCNCc2ccccc2)c(Br)c1 | 17.4 | 5.0 | -1.7 | 65.3* | -0.9 | 36.9 | 24.4 | .
CN(C)CC(O)COc1cc2ccccc2cc1C(=O)N1CCCCC1 (stereo not drawn) | . | -0.3 | -15.1 | -18.7 | -1.1 | 5.0 | . | .
COCCn1cnc2c1c(=O)n(CC(=O)NCC(F)(F)F)c(=O)n2Cc1ccccc1 | -9.3 | -5.2 | -2.5 | 2.8 | -1.1 | -6.3 | . | .
COC(=O)c1c(-c2ccc(OC)cc2)sc2cc3c(cc12)OCO3 | -2.0 | 7.1 | 26.1 | -186.3 | 5.3 | . | . | .
Cc1ccc(-n2ncc(C(=O)Nc3cc(Cl)ccc3C)c2C2CCNCC2)cc1C | 12.0 | -1.4 | 20.2 | 66.2* | -0.9 | 18.6 | 38.1 | 71.7*
O=[N+]([O-])c1ccc(S(=O)(=O)c2cccc(C(F)(F)F)c2)nc1 | 56.7 | -11.1 | 5.9 | 95.5* | -9.8 | 66.2* | 100.0* | 0.2
OC(CNCCC(c1ccccc1)c1ccccc1)COc1ccccc1 (stereo not drawn) | 6.4 | 2.3 | 10.5 | 70.2* | -1.8 | 1.7 | 25.9 | .
CCOc1ccc(/C=C2/Sc3ccc(C(=O)NCC4CCCO4)cc3N(C)C2=O)cc1OC (stereo not drawn) | 0.3 | 0.7 | 1.2 | 39.7 | -0.6 | -2.7 | . | .
COc1cc([N+](=O)[O-])cc(/C=N/NC(=O)Cn2nccc2C)c1O | -4.9 | 0.0 | 28.3 | 37.0 | 0.9 | 0.7 | . | .
CCc1cc2ccc(C)cc2nc1SCC(=O)Nc1c[nH]c(=O)[nH]c1=O | 10.5 | 1.1 | 14.5 | 18.3 | -0.1 | -12.7 | . | .
C=CCC[C@@H](Cc1ccc(F)cc1)C(=O)OC[C@H](Cc1c[nH]c2ccccc12)NC(=O)[C@H](CC=C)CC(=O)NCCO | 8.5 | 3.2 | . | 54.3* | 6.1 | . | 15.6 | .
C[C@@H]1CN([C@@H](C)CO)C(=O)c2cccc(NC(=O)Nc3ccc(F)cc3)c2O[C@@H]1CN(C)Cc1ccc(Oc2ccccc2)cc1 | 65.6 | 16.1 | . | 76.3* | 15.2 | . | 22.0 | .
Cc1cc(C(=O)C(C)OC(=O)c2cnccn2)c(C)n1-c1ccccc1 (stereo not drawn) | . | -3.5 | -9.8 | -17.4 | -0.6 | 1.5 | . | .
O=[N+]([O-])c1ccc(-c2ccc(/C=N/Nc3nc(N4CCCCC4)nc(N4CCCCC4)n3)o2)cc1 | . | 4.4 | . | 77.5* | 5.6 | 22.7 | 14.7 | 74.7*
O=C(CSc1nnc(Cn2c(=O)sc3ccccc32)n1-c1ccccc1)Nc1nccs1 | 0.5 | -2.8 | -25.6 | -1.3 | -0.4 | 9.1 | . | .
COC(=O)c1ccc2nc(-c3ccc4c(c3)OCO4)cn2c1 | -0.8 | -6.2 | 1.8 | 37.3 | -6.6 | -6.7 | . | .
SMILES | Beta apoptosis | UPR XBP1 act | CSC inhib | Mdm2 MdmX PPI | UPR CHOP act | T cruzi repl | Mdm2 MdmX conf | FLuc counter
c1ccc(CNc2nc(N3CCN(Cc4ccccc4)CC3)nc3ccccc23)cc1 | 22.6 | -2.3 | 97.9* | 81.0* | 2.3 | 24.0 | 24.6 | .
Cc1ccn2c(NC3CCCCC3)c(-c3cccc(SC4CCCCC4)c3)nc2c1 | 7.0 | -2.0 | 99.9* | 91.4* | -0.9 | . | 0.1 | .
CC(C)CC(=O)c1c(O)c(C=O)c(O)c2c1O[C@@]1(C)[C@@H](C2)C[C@H]2C[C@@H]1C2(C)C | 1.8 | 10.0 | 106.7* | 59.5* | 5.5 | . | -2.6 | .
COc1ccc(-c2cc(=O)[nH]c3ccccc23)cc1 | -1.5 | 2.3 | . | 57.7* | -1.2 | . | 23.4 | .
O=C(N/N=C(\CC(=O)c1cccs1)C(F)(F)F)c1ccncc1 | -8.7 | -1.4 | 25.1 | 65.8* | -0.2 | 0.4 | 18.1 | .
COC(=O)c1sc2ccccc2c1NC(=O)c1ccc(S(=O)(=O)N2CC(C)CC(C)C2)cc1 (stereo not drawn) | 1.6 | 0.1 | . | 39.8 | 1.4 | -4.5 | . | .
Cc1ccc(C(C)(C)C)c(OCCN2CCCC2)c1 | -1.3 | -1.7 | 7.1 | -7.2 | 0.4 | 42.1 | . | .
COc1ccc(-n2nc(C(=O)Nc3ccc(OC)c(OC)c3)c3c4ccccc4n(C)c3c2=O)cc1 | 17.9 | 1.3 | -2.5 | 75.6* | 2.1 | 16.6 | 38.3 | .
CCCCCC/C=N/Nc1nnc(Cc2ccc(OC)c(OC)c2)c(=O)[nH]1 | -2.8 | 4.3 | 3.0 | -25.9 | -1.2 | 15.9 | . | .
Cc1cc(C)cc(Nc2nc3ccccc3c(=O)[nH]2)c1 | -0.5 | 3.6 | -4.3 | 9.8 | -0.6 | 19.7 | . | .
COCCN(C(=O)COC(=O)Cc1c[nH]c2ccccc12)c1c(N)n(Cc2ccccc2)c(=O)[nH]c1=O | -1.4 | 3.4 | -11.4 | -18.4 | 0.3 | -13.6 | . | .
CCOc1ccc(Nc2oc(-c3cccc(Cl)c3)nc2C#N)cc1 | 6.5 | 5.7 | -0.4 | 51.4* | 1.8 | -5.7 | 1.1 | .
Cc1c(C)c2ccc(OCC(=O)Nc3cccnc3)c(C)c2oc1=O | -5.3 | -2.4 | -5.0 | -5.0 | 4.5 | -2.7 | . | .
CC(=O)N1CCC2(CC1)C/C(=N\NC(=S)Nc1ccc(C)cc1)c1cc(O)ccc1O2 | 5.8 | -5.5 | 16.7 | 74.7* | 2.3 | 7.4 | 40.0* | 93.0*
Cc1cc(NC(=O)CCCN2C(=O)/C(=C/c3ccccc3Cl)SC2=S)no1 | -2.2 | -5.8 | -7.5 | 68.5* | -3.2 | 4.3 | 43.5* | 58.5*
O=C(O)c1cccc(COc2ccc3c(c2)CCC3)c1 | -3.2 | -8.2 | 7.7 | 68.3* | -11.1 | -12.3 | 78.2* | 24.1
CCc1cccc(NC(=O)CSc2nc3c(c(=O)[nH]2)CCCC3)c1 | -1.4 | -3.3 | 5.4 | 24.0 | 0.1 | 2.2 | . | .
